Compound activity deposited in PubChem BioAssay by several laboratories.
RAM inhibit: blocks the yeast RAM network; S. cerevisiae dse1pr::URA3 reporter, 5-FOA growth OD615, 2 d; analog-sensitive cbk1-as2 kinase mutant strain; inhibition, % at 50 µM; actives 1.8% (n = 190,000); AID 868;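 active means inhibition above a set limit, 3 SD over mean compound inhibition, cut at about 8.4% in these data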;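 further: 0% = DMSO-only wells with no growth and 100% = 10 µM 1-NA-PP1 full growth; inhibition rescues growth on 5-FOA so higher OD means more RAM inhibition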
Measles CPE: protection of cells from measles virus; AID 841; Measles virus-infected cells, CPE protection, absorbance; actives 1.5% (n = 140,000); protection (pct of control), % at 4 µM; in the data active means protection mostly above about 24%, no sharp cut-off; inactive means mostly below about 26%
Phagocyt inh: inhibitors of macrophage phagocytosis | J774A.1 macrophage IgG-bead phagocytosis, imaging | inhibition, % at 5 µM | actives 0.07% (n = 110,000);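 active means inhibition above the mean of the plate negative controls plus 5 SD, cut at about 13% in these data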;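 further: phagocytic index as fraction of beads internalized from green versus red external bead signal; plate controls were DMSO negative control for no effect and cytochalasin-D positive control for full effect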
BB579 growth dn: reduces growth of yeast BB579 in restrictive medium. S. cerevisiae BB579 growth, OD615, 48 h. inhibition, % at 10 µM. actives 0.51% (n = 140,000). AID 804;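 active means inhibition above a set limit, 3 SD over the mean compound inhibition, cut at about 44% in these data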
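Detection: OD615 turbidity measurement; Material: Saccharomyces cerevisiae DeaD strain BB579, replicative lifespan model yeast; Timing: 48 h exposure, 30 °C; Doses: single 10 µM dose; Medium: CSMM-D restrictive synthetic medium containing dextrose (glucose); Controls: amphotericin B at 10 µg/mL as positive control.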
Yeast lifespan up: yeast lifespan extension; S. cerevisiae growth with nicotinamide, OD615; deaD strain in restrictive glucose medium; actives 0.68% (n = 130,000); inhibition of the nicotinamide effect, % at 10 µM;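 active means inhibition above a set limit, placed 3 SD over the median of all compounds, cut at about 26% in these data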;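 further: 0% = nicotinamide-treated wells and 100% = cells grown without nicotinamide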
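System: Modified budding yeast, DeaD strain | Buffer or medium: Restrictive glucose medium | Also added: 1.5 mM nicotinamide | Doses: 10 µM single point, 0.25% DMSO | Schedule: 48 h compound exposure at 30 °C, humidified | Detection: Absorbance at 615 nm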
The depositor's hits bear a star; x = not tested or not shown. Sampled rows, rich in hits. Any-hit rate of the full collection: about 3.6%.

SMILES	RAM inhibit	Measles CPE	Phagocyt inh	BB579 growth dn	Yeast lifespan up
Cc1nnc(NC(=O)CCNC(=O)c2ccccc2Cl)s1	1	x	x	x	x
Cc1nn(C)cc1S(=O)(=O)NC1CCCC1	0	x	x	x	x
O=C(CSc1nc2ccccc2c(=O)n1Cc1ccco1)N1CCCCCC1	4	45*	3	-25	1
O=C(c1ccco1)N(CCC(c1ccccc1)c1ccco1)Cc1ccco1 (stereo not given)	8.8*	2	-1	-71	-17
COc1ccc(CNC(=O)CN(Cc2ccc(Cl)cc2)S(=O)(=O)c2ccccc2)cc1	8.6*	3	0	-30	6
CCc1ccc(C(=O)CN2C(=O)NC(C)(CCc3ccccc3)C2=O)cc1 (stereo not given)	5	x	-1	-28	46*
CCN1CC2([N+](=O)[O-])C=CC(=O)C([N+](=O)[O-])(C1)C2CC(=O)c1ccccc1 (stereo not given)	1	27*	x	-11	-11
Cc1cc(C)cc(N2C(=O)CN(Cc3sccc3C)C2=S)c1	2	46*	x	-16	2
C=CCn1c2ccccc2c2nnc(SCC(=O)NC(C(=O)OC)C(C)C)nc21 (stereo not given)	2	8	9	-32	17
Cc1ccccc1C(=O)N[C@H](C(=O)OCC(=O)c1ccc[nH]1)C(C)C	-1	10	-3	8	-5
CCCCCn1c(SCCc2ccccc2)nc2c1c(=O)[nH]c(=O)n2C	2	6	2	-47	-14
CCOc1ccc(S(=O)(=O)N2CCCCC2)c(C)c1C	0	x	x	x	x
COc1ccccc1/C=N/N1C(=O)C(CC(=O)Nc2ccc([N+](=O)[O-])cc2OC)SC1=Nc1cccc(C)c1C (stereo not given)	11*	x	x	x	x
COc1ccc(C(=O)NC(=S)NNC(=O)c2cnccn2)cc1OC	3	1	-13	90*	-5
O=C(N/N=C/c1ccc(Cl)cc1)C(=O)N1CCCCCC1	0	x	x	x	x
COc1cccc(OCCNC(=O)Nc2cc(F)c(F)cc2Cl)c1	2	x	x	x	x
Cc1cc(Cl)ccc1OC(C)C(=O)Nc1ccccc1N1CCOCC1 (stereo not given)	9.5*	10	-1	-19	-7
CCN(CC(=O)NC(c1ccccc1)c1ccccc1)Cc1nc2ccccc2c(=O)[nH]1	0	21*	x	-26	-24
CCN(CC)CCNC(=O)c1cc2c(=O)n(C)c3ccccc3c2n1C	1	41*	0	29	-6
C/C(=N\NS(=O)(=O)c1ccccc1)c1ccc2c(c1)OCO2	1	x	x	x	x
Cc1ccc(N(CC(=O)NC(C)(C)C)C(=O)CS(=O)CC(=O)Nc2ccc(F)cc2)cc1 (stereo not given)	1	x	x	x	x
CCCCCCOC1(c2ccccc2)OC(=O)c2ccccc21 (stereo not given)	1	10	x	-24	-3
Cc1cc(C(F)(F)F)n2nc(-c3cnn(C)c3C(F)(F)F)c(Br)c2n1	0	x	x	x	x
Cn1c(N2CCOCC2)c(/C=N/OC(=O)c2ccc(F)cc2)c2ccccc21	1	5	2	85*	-23
COc1ccc(OC)c(-c2cc(C(=O)NCc3ccc(Cl)cc3)no2)c1	7	x	x	x	x
SMILES	RAM inhibit	Measles CPE	Phagocyt inh	BB579 growth dn	Yeast lifespan up
CC(=O)c1ccc(NC(=O)C(C)OC(=O)c2ccc(NS(=O)(=O)c3ccc(F)c(F)c3)cc2)cc1 (stereo not given)	9.2*	25	-6	-33	-3
O=C(O)C1C(c2ccccc2)C(C(=O)OCc2ccco2)C1c1ccccc1 (stereo not given)	0	4	0	-37	x
Cc1cc(-c2cccs2)n[nH]1	0	37*	-1	9	-8
CCC(C(=O)c1ccc2ncccc2c1)c1ccccc1 (stereo not given)	0	4	-12	7	-2
O=C(Nc1ccccc1)C1=C[C@@H](c2ccc(Br)cc2)C[C@@H](OCc2ccc(CO)cc2)O1	9.4*	x	x	x	x
Cc1cccc(C(=O)N2CCc3cc(-c4nc(NC(=O)Cn5nnc6ccccc6c5=O)sc4C)ccc32)c1	5	33	-4	-37	8
Cc1ccc(NC(=O)/C(=C/c2cccs2)NC(=O)c2ccco2)c(C)c1	-1	14	-8	-14	0
CCOC(=O)C1=C(CN2CCN(CCC#N)CC2)NC(=O)NC1c1ccc2c(c1)OCO2 (stereo not given)	1	x	x	x	x
CN(CC(=O)NCc1ccncc1)S(=O)(=O)c1ccc2ccccc2c1	3	x	x	x	x
Cc1nc2c(C)cccc2cc1C(=O)N/N=C/c1cccnc1	3	4	-4	-22	13
CCOC(=O)C1=C(Cc2ccc(C)cc2)C(=O)c2ccccc2C1=O	9.6*	17	0	-85	4
Cc1ccccc1SCCNC(=O)CCc1ccccc1	4	x	x	x	x
Cc1ccc(S(=O)(=O)Nc2ccc(N3CCCCC3)cc2)cc1	1	x	x	x	x
Cc1ccc(C)c(C2=CSC3=NCCN23)c1	0	4	-1	-33	-8
O=C(CSc1cccc2cccnc12)N1CCCC1	0	2	1	19	-6
O=C(NCCC(=O)N1CCN(c2ncccn2)CC1)c1ccccc1	1	32*	-1	-9	-3
Cc1cc(N2C(=O)C3C4CC(C(Br)C4Br)C3C2=O)no1 (stereo not given)	1	32*	-2	-7	2
CCOC(=O)c1ccc(N/C=C\C(=O)c2cccc(OC)c2)cc1	10*	16	-4	-23	2
O=C(NNS(=O)(=O)c1cccc(Cl)c1)c1cc(-c2ccc(F)cc2)nc2ccccc12	2	x	x	x	x
CCOC(=O)C1=NN(C(=O)COc2ccccc2)C(O)(c2ccc(Br)cc2)C1 (stereo not given)	2	x	x	x	x
Cc1c(C(=O)NNC(=S)Nc2cccc(Cl)c2)nnn1-c1ccccc1	2	6	-2	-31	2
CSc1nc(SCC(=O)NCc2ccco2)c2c3c(sc2n1)COC(C)(C)C3	2	7	0	-74	-9
NS(=O)(=O)c1cccc(NC(=O)COC(=O)Cc2ccc(Cl)cc2)c1	1	x	x	x	x
COc1ccccc1NC(=O)c1cc(S(=O)(=O)N2CCC3(CC2)OCCO3)ccc1F	9.6*	12	-4	-22	-1
CCOC(=O)Cc1csc(NC(=S)NC(=O)c2ccc(C)cc2)n1	9.7*	10	-6	-9	-1
SMILES	RAM inhibit	Measles CPE	Phagocyt inh	BB579 growth dn	Yeast lifespan up
O=C(c1ccc(CN2CCOCC2)cc1)N1CCN(Cc2ccccc2)CC1	1	44*	0	-21	-6
c1ccc2c(c1)nnn1c3ccccc3nc21	4	11	0	65*	-15
O=C(CCCc1nc2ccccc2s1)N1CCN(S(=O)(=O)c2cccs2)CC1	8.8*	2	-1	-34	-8
O=C(O)[C@H](Cc1ccccc1)NC(=O)C(c1ccccc1)(c1ccccc1)c1ccccc1	6	x	x	x	x
COc1ccccc1/C=C(\NC(=O)c1ccc(OC)c(OC)c1)C(=O)Nc1ccc([N+](=O)[O-])cc1	8.5*	8	-12	-19	5
COc1ccc(-n2cc(-c3ccc(Br)cc3)[nH]c2=S)cc1	9.6*	x	x	x	x
O=C(Cc1ccc(F)cc1)Nc1ccc(F)c([N+](=O)[O-])c1	1	72*	-1	-4	-11
CCN(CC)CCNc1nc(-c2ccccc2)nnc1C(F)(F)F	3	43*	2	-27	-5
COC(=O)C1CCN(C(c2cc(OC)c(OC)c(OC)c2)c2sc3nc(C)nn3c2O)CC1 (stereo not given)	0	34*	-2	17	-9
COc1cc(NC(=O)Cc2cccs2)ccc1-n1cnnn1	1	29*	-1	-76	-6
Cc1nn2c(-c3ccco3)nnc2c2ccccc12	3	1	0	88*	-12
